We go through 20 molecules from PubChem BioAssay.

SMILES strings stand for the structures. Unmarked numbers belong to inactive results. Records with an inconclusive call do not appear. Active and inactive are the calls of the source.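 How the source made its calls, unless noted: active means growth inhibition above 25% in both replicates, a cutoff set 3 SD above the mean; inconclusive means above 25% in only one replicate; inactive means the rest.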

Assay [1] can be described thus: OD615 S. cerevisiae growth inhibition, permissive medium, pilot counter-assay, permissive growth control for S. cerevisiae lifespan shortening project (AID 705). Conditions: OD615, 24 h, at 10 µM, hits give high values. A digest of the protocol: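 Material: engineered DeaD yeast; compound dosing: one dose 10 µM, DMSO 0.25% final; measure: yeast growth inhibition indicated by reduced 24 h OD615; detection: OD615 turbidity read; incubation: cells pre-grown 4 h, then 24 h compound exposure, 30 °C humidified; medium: permissive synthetic complete medium with raffinose and galactose carbon sources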

Assay [2] is described as follows: Restrictive medium S. cerevisiae growth inhibition, OD615, pilot screen of yeast lifespan reduction project, restrictive growth control (AID 706;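 active means growth inhibition above a set limit, 3 SD over mean compound inhibition, in both replicates, cut at about 43% in these data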;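 further: modified DeaD lifespan yeast strain shifted to restrictive glucose medium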). Conditions: OD615, 48 h, at 10 µM, hits give high values. An outline of the steps: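 material = engineered S. cerevisiae DeaD strain | medium = glucose-based CSMM-D restrictive medium | times = 4 h pre-incubation, 48 h exposure at 30 °C | technique = OD615 absorbance reading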

Assay [3] in a line: viability gain of MRP-1-high H69AR cells under doxorubicin, pilot screen, MRP-1 activator project, CellTiter-Glo, duplicate (AID 807;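 active means viability increase at or above a cutoff of the median across tested compounds plus 3 SD, cut at about 8.5% in these data, passing the limit was not always enough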;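 further: compound pretreatment 18-22 h then 72 h combined with doxorubicin; 0% = doxorubicin alone and 100% = vehicle without doxorubicin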). Conditions: H69AR viability with doxorubicin, CellTiter-Glo luminescence; at 10 µM; hits give high values. In general terms: ATP-based viability assays read luminescence as a measure of living cells.
Assay [4] in a line: growth suppression of PTEN-deleted HCT116, pilot screen, cell-based, HCT116 clonal line, CellTiter-Glo (AID 824;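 active means viability at or below 27.92% in each of two runs, the all-compound median minus 4 SD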;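 further: 0% = 20 µM Hyamine control and 100% = vehicle cell control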). Conditions: 60 h, at 10 µM, hits give low values.
Assay [5] is described as follows: inhibitors of the yeast RAM network, pilot screen, dse1pr::URA3 reporter, 5-FOA selection (AID 869;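 active means inhibition over a set limit, the all-compound mean plus 3 SD, in both replicate runs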;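 further: 0% = DMSO wells with no growth and 100% = 10 µM 1-NA-PP1 with full growth; RAM network block rescues cells from 5-FOA so hits raise OD615 growth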). Conditions: S. cerevisiae dse1pr::URA3 5-FOA growth, OD615, 2 d; at 10 µM; hits give high values; strain carries analog-sensitive mutant Cbk1 kinase.
Assay [6] in a line: RAM signaling pathway blockade in yeast – S. cerevisiae, Pdr1DBD-CYC8 efflux-inhibited sensitized strain, primary screen (AID 1298;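 active means RAM network inhibition above 8.4% in each of two replicates, 3 SD over the compound average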;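 further: 0% = DMSO untreated cells without growth and 100% = 10 µM 1-NA-PP1 full growth; higher means more yeast growth rescued from 5-FOA killing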). Conditions: S. cerevisiae cbk1-as DSE1-URA3 strain, 5-FOA growth OD615, 2 d; at 50 µM; hits give high values.

As a reminder, the viability is a read-out of living cells in per cent, often relative to untreated cells. As usually defined, the inhibition is the change of the read-out against control, counted positive when it falls.

`O=C(c1ccsc1)N1CCN(C(=O)c2cccs2)CC1`: the growth inhibition is -9.91% in assay [1] and 2.31% in assay [2]. The viability increase in assay [3] is 1.13%. Moreover, the viability in assay [4] was 107%. Also, the inhibition in assay [5] was 2.04%. Further, in assay [6], the RAM network inhibition is 0.97%.

Regarding `CCN(CC)C(=O)C(C)N(C#N)c1nc(NC(C)C)nc(NC(C)C)n1` (stereo not given), the growth inhibition in assay [1] is -9.32%; in assay [2], -0.315%. The viability increase in assay [3] is -3.7%. Besides, in assay [4], the viability is 101%. For the same molecule, the inhibition in assay [5] is 0.715%. Moreover, the RAM network inhibition in assay [6] is 2.25%.

For `Cc1cccc(N(CC(=O)Nc2c(C)n(C)n(-c3ccccc3)c2=O)S(C)(=O)=O)c1`, the results for the growth inhibition in assay [1] and in assay [2] were -9.29% and -0.62%, respectively. Further, the viability increase in assay [3] is -0.12%. Further, in assay [4], the viability is 106%. Further, the inhibition in assay [5] is 1.61%. For the same molecule, in assay [6], the RAM network inhibition was 1.64%.

Turning to `O=C1C(=O)N(CCCn2ccnc2)C(c2cccnc2)/C1=C(/O)c1ccc(Br)cc1` (stereo not given), the figures for the growth inhibition in assay [1] and in assay [2] were -7.97% and 7.01%, respectively. Also, in assay [3], the viability increase is -0.15%. Besides, in assay [4], the viability is 104%. In addition, the inhibition in assay [5] is 1.9%. For the same molecule, the RAM network inhibition in assay [6] is 4%.

Consider `O=C(Oc1ccc(Cl)cc1)N1CCCCC1`, for which the growth inhibition in assay [1] is -8.34%; in assay [2], 3.42%. Further, the viability increase in assay [3] was 0.94%. Further, in assay [4], the viability is 103%. In assay [5], the inhibition is -0.1%. For the same molecule, the RAM network inhibition in assay [6] was 4.56%.

For `CCOC(=O)N1CCN(C(=O)CN(c2cccc(C(F)(F)F)c2)S(C)(=O)=O)CC1`, the growth inhibition in assay [1] is -9.57%; in assay [2], -1.87%. The viability increase in assay [3] was -4.09%. For the same molecule, in assay [4], the viability was 88.9%. Besides, the inhibition in assay [5] is 0.905%. For the same molecule, the RAM network inhibition in assay [6] is 4.83%.

Take `CCN(CC)CCN1C(=O)C(=O)/C(=C(/O)c2ccc(C)cc2)C1c1ccncc1` (stereo not given): the growth inhibition in assay [1] is 2.04%; in assay [2], -2.02%. Moreover, the viability increase in assay [3] was 0.64%. Further, the viability in assay [4] was 97.9%. Also, the inhibition in assay [5] is 0.635%. Further, the RAM network inhibition in assay [6] was 5.38%.

As to `O=C(O)c1ccc(N2C(=O)CC(Cc3ccccc3)C2=O)cc1` (stereo not given), the growth inhibition in assay [1] is -3.14%; in assay [2], 2.02%. Moreover, the viability increase in assay [3] is -1.42%. Further, the viability in assay [4] is 100%. Besides, the inhibition in assay [5] is -0.025%. The RAM network inhibition in assay [6] was 0.72%.

For the molecule `O=C1C2C3C=CC(C3)C2C(=O)N1CCN1CCN(S(=O)(=O)c2ccc3ccccc3c2)CC1` (stereo not given), the growth inhibition in assay [1] is -8.82%; in assay [2], 0.84%. In assay [3], the viability increase was -5.03%. Further, in assay [4], the viability is 83.5%. Besides, the inhibition in assay [5] is 1.27%. The RAM network inhibition in assay [6] was 3.68%.

Regarding `CCC(=O)N1CCc2cc(Br)cc(S(=O)(=O)NCc3ccco3)c21`, the values for the growth inhibition in assay [1] and in assay [2] were -4% and -12.8%, respectively. The viability increase in assay [3] is -5.07%. Also, the viability in assay [4] was 96.8%. Moreover, the inhibition in assay [5] is 1.7%. Further, the RAM network inhibition in assay [6] is 1.85%.

For the molecule `Cc1ccc(S(=O)(=O)c2nc(-c3ccc(F)cc3)oc2SCC(=O)NCC2CCCO2)cc1` (stereo not given), the growth inhibition in assay [1] is 8.03%; in assay [2] it was -4.51%. The viability increase in assay [3] is -7.96%. In addition, the viability in assay [4] is 15.3% (active). Moreover, the inhibition in assay [5] is 0.69%. In addition, the RAM network inhibition in assay [6] is 10.9%.

On to `O=C(Nc1cccc(F)c1)Nc1ccccn1`, for which the growth inhibition in assay [1] is -10.9%; in assay [2] it was -7.43%. Further, the viability increase in assay [3] was -3.54%. For the same molecule, the viability in assay [4] is 88.1%. For the same molecule, in assay [5], the inhibition is 0.385%. Moreover, the RAM network inhibition in assay [6] is -0.16%.

As for `COc1ccccc1C(=O)Nc1ccc2c(c1)OCO2`, the figures for the growth inhibition in assay [1] and in assay [2] were 4.22% and -12.9%, respectively. Also, in assay [3], the viability increase was -3.95%. Moreover, the viability in assay [4] was 89.2%. Further, the inhibition in assay [5] was 2.47%. Further, in assay [6], the RAM network inhibition was -1.49%.

Consider `Cc1noc(C)c1CSc1nnc(-c2cc(Cl)ccc2Cl)n1N`, for which the growth inhibition was 8.57% in assay [1] and 8.54% in assay [2]. For the same molecule, the viability increase in assay [3] was -2.82%. The viability in assay [4] was 95%. Also, in assay [5], the inhibition was 1.9%. Further, the RAM network inhibition in assay [6] was 2.06%.

As for `CCc1nnc2n1N=C(c1ccc(-c3cc(Cl)ccc3Cl)o1)CS2`, the growth inhibition in assay [1] is 9.53%; in assay [2], 26.5%. Besides, the viability increase in assay [3] was -7.22%. Moreover, the viability in assay [4] is 22.4% (active). For the same molecule, the inhibition in assay [5] was 2.5%. In assay [6], the RAM network inhibition is 5.16%.

On to `CCOc1c(Br)cc(C(N)=O)cc1OC`, for which the growth inhibition in assay [1] is 5.05%; in assay [2], -3.4%. In assay [3], the viability increase was -2.49%. Also, the viability in assay [4] is 101%. Also, the inhibition in assay [5] is 0.87%. Also, in assay [6], the RAM network inhibition is 2.56%.

In the case of `O=C(CN1CCN(c2ccccn2)CC1)N(c1ccccc1)c1ccc2ccccc2c1`, the values for the growth inhibition in assay [1] and in assay [2] were -6.17% and -0.835%, respectively. The viability increase in assay [3] is -1.57%. Further, in assay [4], the viability was 69.9%. Further, the inhibition in assay [5] was 2.88%. Also, in assay [6], the RAM network inhibition was 5.32%.

For the molecule `COc1cc2c(cc1NC(=O)c1ccco1)CCCC2`, the growth inhibition in assay [1] is 3.87%; in assay [2], -4.68%. In addition, the viability increase in assay [3] was -6.9%. The viability in assay [4] is 81.1%. Moreover, the inhibition in assay [5] was 2.06%. Besides, the RAM network inhibition in assay [6] was 2.56%.

`C/C(=C1/SC(=S)N(CCC(=O)O)C1=O)c1ccc(O)cc1`: the growth inhibition is -5.09% in assay [1] and -8.91% in assay [2]. For the same molecule, the viability increase in assay [3] is 1.4%. Besides, in assay [4], the viability was 98.1%. The inhibition in assay [5] was 1.2%. Also, the RAM network inhibition in assay [6] is 0.45%.

On to `NC(=O)CCn1nc(-c2ccccc2)c2ccccc2c1=O`, for which the growth inhibition was 6.63% in assay [1] and 13.7% in assay [2]. In addition, the viability increase in assay [3] was -2.48%. The viability in assay [4] is 96.8%. Besides, the inhibition in assay [5] was 0.31%. In addition, the RAM network inhibition in assay [6] was 0%.
